Data set [1] deals with MV4;11 acute leukemia cell line. The data set can be described thus: Cell growth inhibition. It counts as cell-based. The settings on record: Homo sapiens, MV4-11, 96 h, read-out: IC50 MV4;11 cell growth inhibition.
The next data set concerns MV4;11 xenograft tumors. The note with it: mouse, in vivo.
Data set [2] has as its target recombinant human BRD4 BD2 (Homo sapiens, UniProt O60885). Kind of data set: Competitive fluorescence-polarization binding assay, BRD4 BD2. The note with it: for Ki: BRD4 BD2 Ki, FP competitive binding.
Data set [3] has as its target recombinant human BRD4 BD1 (Homo sapiens, UniProt O60885). Kind of data set: Competitive fluorescence-polarization binding assay, BRD4 BD1. The settings on record: for Ki: BRD4 BD1 Ki, FP competitive binding, Tables 1, 2, 7 and text.
Data set [4] relates to MOLM-13 acute leukemia cell line. Kind of data set: Cell growth inhibition. The format is cell-based. The settings on record: Homo sapiens, MOLM-13, 96 h, read-out: IC50 MOLM-13 cell growth inhibition.
The next data set is described as follows: Aqueous solubility. It counts as physicochemical.
Data set [5] in a line: Solubility in the dosing vehicle. It counts as physicochemical. The settings on record: 5% DMSO+10% Cremophor+85% saline.
The nature of another data set: Pharmacokinetics in rats. The format is in vivo, Sprague Dawley rats. The note with it: for CL: Rat, PO (25 mg/kg). Put shortly: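 Sprague Dawley rats got test compound iv at 5 mg/kg or orally at 25 mg/kg in a vehicle of 20% (v/v) PCP and 70% (v/v) PBS. Blood (100 μL) was drawn by catheter at 0, 5, 15 and 30 min and 1, 2, 4, 6, 8 and 24 hr, then spun at 15 000 rpm for 10 min. Plasma was stored at −80 °C and assayed by validated LC–MS/MS. Parameters were derived noncompartmentally.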

The next data set relates to PARP. Kind of data set: Western blot of PARP cleavage in MV4. The note with it: MV4;11 cells, 24 h. The format is cell-based, human. A general note: A western blot detects proteins with antibodies after separation by electrophoresis.
A further data set concerns the target all other 371 kinases. The data set can be described thus: DiscoverX KINOMEscan kinase screening, remaining panel. The settings on record: read-out: IC50 against all other 371 kinases. It counts as binding, human.
The test system of another data set is p21. The data set can be described thus: Western blot of p21 in MV4. It counts as cell-based, human. The settings on record: MV4;11 cells, 24 h.
Data set [6] deals with MDA-MB-231 xenograft tumors.
The next data set has as its system c-Myc. Kind of data set: Western blot of c-Myc in MV4. The format is cell-based, human. The settings on record: MV4;11 cells, 1 h, different concentrations.
[7] abbreviates: Table 4 second column as headed.

The structures appear in SMILES notation. Values joined by “and” are separate entries in the source; they are usually repeats but may differ in a detail not shown here. Equal values may be shown once.

The values that follow come from paper PMC6993113 (Journal of medicinal chemistry, 2017).

As usually defined, the IC50 is the point on the concentration scale where inhibition reaches its midpoint. Consider `COc1cc2c(cc1-c1c(C)noc1C)ncc1[nH]c(=O)n([C@H](C)c3ccccn3)c12` [Compound 5, I-BET151, reference compound], for which the IC50 in [1] was determined as 162 ± 112 nM. Further, in the data set with MV4;11 xenograft tumors, the “weight loss or other signs of toxicity” value was “did not cause weight loss or other signs of toxicity”.

Take `COc1cc2c(cc1-c1c(C)noc1C)[nH]c1ccnc(-c3c(C4CC4)n[nH]c3C)c12` [Compound 6, RX-37, reference compound]: in [1], the IC50 came out at 20 ± 9 nM.

In general, Ki refers to a measure of affinity in units of concentration, obtained from inhibition or displacement. For `COc1cc2c(cc1-c1c(C)noc1C)[nH]c1ncnc(-c3c[nH]c4cc(F)ccc34)c12` [Compound 20, 4-(4-(6-Fluoro-1H-indol-3-yl)-6-methoxy-9H-pyrimido[4,5-b]indol-7-yl)-3,5-dimethylisoxazole], the 50% inhibitory concentration (IC50) was determined as 76 ± 31 nM in data set [1], 12.2 ± 4.2 nM in data set [2], 2.2 ± 1 nM in [3] and 374 ± 52 nM in [4]. Moreover, the Ki in data set [2] (setting [7]) is 2.6 ± 0.8 nM; in data set [2] (Tables 1, 2, 7 and text) it was 1 nM; in data set [3] it was 2.6 nM.

Broadly, the Cmax is the highest concentration seen after dosing. Consider `COc1cc2c(cc1-c1c(C)noc1C)[nH]c1ncnc(-c3c(C)[nH]c4ccccc34)c12` [Compound 21, 4-(6-Methoxy-4-(2-methyl-1H-indol-3-yl)-9H-pyrimido[4,5-b]indol-7-yl)-3,5-dimethylisoxazole], for which the aqueous solubility entry in the data set “Aqueous solubility” is given as “poor”. The “solubility in the dosing vehicle” value in data set [5] is reported as “difficult to dissolve”. Also, the CL in the data set “Pharmacokinetics in rats” was 31.7 mL/min/kg. In “Pharmacokinetics in rats” (Sprague Dawley, rat, plasma, po, 25 mg/kg), the Cmax was 1470 ng/mL and ~3 µM.

As to `COc1cc2c(cc1-c1c(C)noc1C)[nH]c1ncnc(-c3c(C)[nH]c4cc(F)ccc34)c12` [Compound 22, 4-(4-(6-Fluoro-2-methyl-1H-indol-3-yl)-6-methoxy-9H-pyrimido[4,5-b]indol-7-yl)-3,5-dimethyl isoxazole], the IC50 in data set [1] came out at 5.1 ± 2.8 nM; in [2], 5.6 ± 1.9 nM; in data set [3], 2.3 ± 1.1 nM; in data set [4], 51 ± 6 nM. Also, the Ki in data set [2] (setting [7]) is 0.9 ± 0.3 nM; in data set [2] (Tables 1, 2, 7 and text), under 1 nM; in data set [3], under 1 nM.

Regarding `COc1cc2c(cc1-c1c(C)noc1C)[nH]c1ncnc(-n3nnc4ccccc43)c12` [Compound 28, 4-(4-(1H-Benzo[d][1,2,3]triazol-1-yl)-6-methoxy-9H-pyrimido[4,5-b]indol-7-yl)-3,5-dimethylisoxazole], in data set [2] (FP binding, 1 μM), the “binding to BRD4 BD2 at 1 μM” value is given as “fails to show any appreciable binding”. The “binding to BRD4 BD1 at 1 μM” value in data set [3] (FP binding, 1 μM) was “fails to show any appreciable binding”.

For `COc1cc2c(cc1-c1c(C)noc1C)[nH]c1nc(C)nc(-c3ccnc4ccccc34)c12` [Compound 31, 4-(6-Methoxy-2-methyl-4-(quinolin-4-yl)-9H-pyrimido[4,5-b]indol-7-yl)-3,5-dimethylisoxazole], the “weight loss or other signs of toxicity” value is given as “did not cause weight loss or other signs of toxicity” in the data set on MV4;11 xenograft tumors and “did not experience weight loss or other signs of toxicity” in data set [6] (mouse, in vivo). Also, in the data set on PARP, the “cleavage of PARP (marker of apoptosis)” value is “cleavage of PARP”. Besides, the IC50 on all other 371 kinases was over 50000 nM. Besides, the “effect on p21 protein level” value in the data set on p21 is on record as “effective in inducing upregulation of the cell cycle regulator p21”. The tumor growth inhibition entry in [6] (MDA-MB-231 xenograft in mice, 40 mg/kg dosing daily, during the treatment period) was “essentially complete tumor growth inhibition”. Moreover, in the data set on c-Myc, the “effect on c-Myc protein level” value is “rapid down-regulation of c-Myc at as early as the 1 h time-point and in a dose-dependent manner”. Besides, the “solubility in the dosing vehicle” value in [5] was “readily soluble”. Also, in “Pharmacokinetics in rats”, the CL came out at 14.7 mL/min/kg.

As for `COc1cc2c(cc1-c1c(C)noc1C)[nH]c1nc(C)nc(-c3c(C)ccc4ncccc34)c12` [Compound 33, 4-(6-Methoxy-2-methyl-4-(6-methylquinolin-5-yl)-9H-pyrimido[4,5-b]indol-7-yl)-3,5-dimethyl-isoxazole], the IC50 is 99 ± 43 nM in [1], 36.3 ± 6.9 nM in [2], 93.8 ± 15.8 nM in data set [3] and 220 ± 101 nM in data set [4]. The Ki in [2] (Tables 1, 2, 7 and text) was determined as 10.5 ± 1.9 nM; in data set [3], 38.4 ± 10.5 nM.
